Source: PubChem BioAssay
Compounds with a hit are over-represented: about 2.6% of the library has one in this group of screens.
SENP8 block-1: blocks human SENP8 cleavage of Nedd8 substrate; recombinant SENP8, Nedd8 substrate fluorescence; actives 0.64% (n = 360,000); AID 602440; inhibition, % at 20 µM; Q96LD8; in the data active = inhibition mostly above about 40%, no sharp cut-off; inactive = mostly below about 27%
Platelet DG rel: platelet dense granule release activity; human platelet-rich plasma, SFLLRN dense granule ATP release, luminescence; inhibition, %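 (compounds screened at 7.5 µM in platelet-rich plasma)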; actives 0.22% (n = 300,000);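 active = mean replicate score, as percent of positive control, at or above 50; inconclusive = mean below 50 but at least one replicate at or above 50; inactive = mean and every replicate below 50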
SENP1 inh: blocks the human SENP1 SUMO protease catalytic domain; Q9P0U3; recombinant SENP1 catalytic domain, CyPet-SUMO1-YPet FRET cleavage; inhibition, % at 10 µM; actives 0.21% (n = 360,000); AID 624204;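 active = inhibition at least 30% at 10 µM, raw YFP signal under a set limit, fluorescence ratio 0.5 to 1.5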;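 note: 0% = enzyme with DMSO and 100% = no enzyme wells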
Target sequence (Q9P0U3 419-644 limits assumed): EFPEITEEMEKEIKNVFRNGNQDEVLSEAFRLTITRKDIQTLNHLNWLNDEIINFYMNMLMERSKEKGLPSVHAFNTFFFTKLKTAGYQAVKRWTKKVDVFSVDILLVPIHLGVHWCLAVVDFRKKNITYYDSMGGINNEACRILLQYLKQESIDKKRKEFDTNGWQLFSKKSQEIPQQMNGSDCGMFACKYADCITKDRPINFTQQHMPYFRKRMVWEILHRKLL
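Material: hSENP1 catalytic domain, recombinant; medium: Tris pH 8 with BME, BSA, NP40 and catalase; compound: single concentration of 10 µM compound, 0.5% DMSO final; technique: FRET read of cyan and yellow fluorescence; timing: 50 min enzyme reaction, room temperature, light-protected; reagent: SFCypet-SUMO1-SFYpet substrate at 25 nM; control set: no-enzyme low, enzyme-DMSO high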
SENP6 block: blocks the human protease SENP6. Q9GZR1. Recombinant SENP6 catalytic domain, aminoluciferin luminescence. inhibition, % at 10 µM. actives 1.8% (n = 330,000). AID 2599;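 active = inhibition above about 50% at the single tested dose, limit read from the data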;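 note: plate controls were DMSO wells with enzyme for no effect and DMSO wells lacking enzyme for full effect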
SENP7 block: blocks the human protease SENP7. actives 1.5% (n = 330,000). inhibition, % at 5 µM. recombinant SENP7, Z-RLRGG-aminoluciferin luminescence, 40 min;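 active = inhibition above about 50% at the single test dose, limit read from the data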;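 note: plate controls were DMSO with enzyme for no effect and no enzyme buffer wells for full effect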
SENP8 block-2: blocks the human protease SENP8; purified SENP8, Z-RLRGG-aminoluciferin cleavage, luminescence; AID 2540; actives 1.2% (n = 330,000); inhibition, % at 10 µM; in the data active = inhibition above about 50%
SENP8 conf: human SENP8 inhibition, confirmed | shares compounds with SENP7 block | Recombinant SENP8, Z-RLRGG-aminoluciferin luminescence, 60 min | inhibition, % at 12.5 µM | actives 40% (n = 6,200) | AID 488912;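 active = mean inhibition across replicates above about 50%, limit read from the data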
SENP6 confirm: human SENP6 inhibition, confirmed; shares compounds with SENP7 block; recombinant SENP6, Z-RLRGG-aminoluciferin luminescence; inhibition, % at 12.5 µM; actives 58% (n = 6,200)
SENP7 confirm: confirmation of human SENP7 protease inhibitors; shares compounds with SENP7 block; recombinant SENP7, Z-RLRGG-aminoluciferin luminescence, 40 min; inhibition, % at 12.5 µM; actives 69% (n = 6,200); AID 488917
Casp3 select: inhibits human caspase-3 in SENP selectivity test; shares compounds with SENP7 block; purified caspase-3, Z-DEVD-aminoluciferin luminescence, 60 min; inhibition, % at 12.5 µM; actives 60% (n = 6,200); AID 488918;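 active = mean inhibition above about 50%, limit read from the data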;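 note: plate controls were enzyme with DMSO for no effect and wells without caspase-3 for full effect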
Target sequence (P42574 28-227 limits assumed): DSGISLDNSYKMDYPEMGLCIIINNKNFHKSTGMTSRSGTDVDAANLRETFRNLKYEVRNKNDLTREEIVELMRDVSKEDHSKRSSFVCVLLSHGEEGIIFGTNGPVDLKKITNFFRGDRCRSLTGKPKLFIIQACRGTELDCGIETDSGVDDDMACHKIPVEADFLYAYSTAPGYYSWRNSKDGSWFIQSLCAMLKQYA
Luc interf: interferes with luciferase luminescence in SENP counter-screen; AID 488919; actives 39% (n = 6,200); shares compounds with SENP7 block; Pre-incubated SENP8/Z-RLRGG-aminoluciferin, luciferase luminescence interference; inhibition, % at 12.5 µM;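 active = mean inhibition above about 50% when retested at one dose, limit read from the data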;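 note: plate controls were DMSO wells with completed reaction for no effect and substrate without enzyme for full effect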
Starred values were filed as active, the others as inactive; ? = inconclusive; . = no result shown.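 Rule for the calls, unless noted: active = mean inhibition above about 50% in the one-dose retest (limit read from the data); inactive = the rest.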

SMILES | SENP8 block-1 | Platelet DG rel | SENP1 inh | SENP6 block | SENP7 block | SENP8 block-2 | SENP8 conf | SENP6 confirm | SENP7 confirm | Casp3 select | Luc interf
O=C(Nc1ccc(Oc2ccccc2)cc1)c1csc([C@@H]2C[C@H](O)[C@@H](CO)O2)n1 | 12 | . | -1 | . | . | . | . | . | . | . | .
COc1ccc(/C=C/C(=O)c2ccc3c(c2)OCO3)c(OC)c1 | -112 | 25 | -91 | 84* | 83* | 45 | 87* | 78* | 94* | 50 | 66*
CCc1nc2ccccc2c(C(=O)OCC(=O)C(C)(C)C)c1C | 3 | -3 | -1 | -28 | -7 | -4 | . | . | . | . | .
COc1cccc(NC(=O)CSc2nnc(-c3cc(-c4ccccn4)nc4ccccc34)o2)c1 | -2 | -8 | 3 | -6 | -4 | 5 | . | . | . | . | .
Cc1cc(C)c(O)c(-c2cc(C(=O)Nc3cccnc3)[nH]n2)c1 | 31 | 13 | 1 | 68* | 25 | 30 | 14 | 14 | 73* | 18 | 36
S=C(NCCc1ccccn1)Nc1ccccc1Cl | 14 | -1 | 0 | -3 | 3 | 1 | . | . | . | . | .
CCOc1ccc(NC(=S)Nc2cccc3cnccc23)cc1 | -42 | 9 | -7 | 87* | 63* | -3 | 13 | 33 | 22 | 12 | 16
CCCc1nnc(NC(=O)CC(=O)Nc2ccccc2C(=O)O)s1 | 0 | -31 | 1 | 61* | 38 | 43 | 65* | 61* | 84* | 87* | 60*
CCOc1ccc(NC(=S)Nc2cccc3ccccc23)cc1 | -404 | 22 | -11 | 88* | 34 | 50* | 9 | 9 | 11 | 3 | 10
O=C(c1cccs1)N(Cc1ccc(Cl)cc1)C1CCS(=O)(=O)C1 (stereo not given) | 5 | -4 | -4 | 11 | 0 | 1 | . | . | . | . | .
CC1Cc2ccccc2N1C(=O)CSc1ncccn1 (stereo not given) | 10 | -4 | -1 | -9 | 4 | 9 | . | . | . | . | .
CCOC(=O)c1c(C)[nH]c(C(=O)Nc2ccc3c(c2)OCO3)c1C | . | 4 | . | 16 | 84* | 60* | 9 | 80* | 96* | 79* | 48
Cc1ccc(NC(=O)Nc2ccccc2C(=O)NCc2ccccc2)cc1 | -145 | 7 | -2 | 25 | 73* | 42 | 13 | 19 | 76* | 56* | 48
Cc1cccc(/C=N\Nc2cn[nH]c(=O)c2Cl)c1 | -193 | 22 | -1 | 76* | 71* | 55* | 71* | 67* | 88* | 76* | 45
COC(=O)/N=C(/Cc1ccc(OC)cc1)c1ccc(OC)cc1 | 6 | 5 | 2 | 96* | 94* | 92* | 97* | 97* | 102* | 96* | 90*
CC(C)OCCCNC(=S)Nc1ccc(S(N)(=O)=O)cc1 | 17 | -1 | -1 | 0 | 3 | 6 | . | . | . | . | .
O=C(Nc1ccc2c(c1)OCCO2)c1cc(F)c(F)cc1Cl | 23 | 8 | 1 | -3 | 12 | -20 | . | . | . | . | .
O=C(CCC1CCN(C(=O)C2CC=CCC2)CC1)Nc1ccccc1 (stereo not given) | 20 | . | 4 | . | . | . | . | . | . | . | .
COc1ccc(NC(=O)c2ccc(OC(F)F)cc2)cc1Cl | -3 | 64* | -2 | 93* | 97* | 95* | 86* | 95* | 100* | 92* | 76*
